What all share (details): Bos taurus
The test system of assay [1] is Calf thymus DNA. As to the kind of experiment: Binding affinity to calf thymus DNA at 20 uM after 20 mins by UV spectrophotometer analysis. It counts as nucleic-acid assay. The method, boiled down: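 Compound stock diluted in cuvette to 20 µM final with degassed 100 mM NaCl, 10 mM NaH2PO4, pH 7.0. Calf thymus DNA was added from stock. After each addition the sample was heated to 65 °C and cooled slowly (5 °C/min), and the UV-vis spectrum was recorded 20 min later at 25 °C. DNA concentration was set from ε260 = 6600 M−1 cm−1.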

The subject of assay [2] is Calf thymus DNA. As to the kind of experiment: Binding affinity to calf thymus DNA assessed as change on melting temperature (reference value: 76 degC).
In assay [3] the test system is Calf thymus DNA. As to the kind of experiment: Binding affinity to calf thymus DNA assessed as fluorescence enhancement at 20 uM by steady state fluorescence emission spectroscopic analysis relative to control.

Molecules are shown by their SMILES. Activity calls are given as the source filed them. The rule behind the calls is not given here.

From ChEMBL document CHEMBL1641499, “Towards echinomycin mimetics by grafting quinoxaline residues on glycophane scaffolds” (Bioorg Med Chem, 2011) come the findings set out here.

On to `CS[C@H]1SC[C@H]2C(=O)N(C)[C@@H](C(C)C)C(=O)OC[C@@H](NC(=O)c3cnc4ccccc4n3)C(=O)N[C@@H](C)C(=O)N(C)[C@@H]1C(=O)N(C)[C@@H](C(C)C)C(=O)OC[C@@H](NC(=O)c1cnc3ccccc3n1)C(=O)N[C@@H](C)C(=O)N2C`, for which the outcome in assay [1] was Active. The Tm in assay [2] was 79 °C.

As to `C=CCCCO[C@H]1O[C@H](C(=O)N(Cc2ccc(CN(Cc3cnc4ccccc4n3)C(=O)[C@H]3O[C@H](OCCCC=C)[C@H](O)[C@@H](O)[C@@H]3O)cc2)Cc2cnc3ccccc3n2)[C@@H](O)[C@H](O)[C@H]1O`, in assay [1], the result was Active. Further, the fold change (FC) in assay [3] amounted to 2.8. Further, in assay [2], the Tm worked out at 81 °C.

With `O=C1[C@H]2O[C@H](OC/C=C/CO[C@H]3O[C@H](C(=O)N(Cc4cnc5ccccc5n4)Cc4ccc(cc4)CN1Cc1cnc4ccccc4n1)[C@@H](O)[C@H](O)[C@H]3O)[C@H](O)[C@@H](O)[C@@H]2O`, in assay [1], the result was Active. Also, in assay [3], the fold change (FC) came to 5.5. In assay [2], the Tm stood at 78 °C.

For the compound `C=CCO[C@H]1O[C@H](C(=O)N(Cc2ccc(CN(Cc3cnc4ccccc4n3)C(=O)[C@H]3O[C@H](OCC=C)[C@H](O)[C@@H](O)[C@@H]3O)cc2)Cc2cnc3ccccc3n2)[C@@H](O)[C@H](O)[C@H]1O`, the outcome in assay [1] was Active. Also, the fold change (FC) in assay [3] worked out at 2.8. In addition, the Tm in assay [2] was determined as 79 °C.

On to `O=C1[C@H]2O[C@H](OCCC/C=C/CCCO[C@H]3O[C@H](C(=O)N(Cc4cnc5ccccc5n4)Cc4ccc(cc4)CN1Cc1cnc4ccccc4n1)[C@@H](O)[C@H](O)[C@H]3O)[C@H](O)[C@@H](O)[C@@H]2O`, for which, in assay [1], the outcome was Active. In assay [2], the Tm worked out at 79 °C.
